# High-throughput results (PubChem)
# Rows were chosen to be rich in hits. Some 3.7% of all compounds tested hit in one or more screens of this group.
# E-sel inducer: E-selectin induction in HUVECs, primary screen, imaging, HUVEC, immunofluorescence imaging, single point. P16581. normalized: neutral wells 0, TNF-alpha wells 100. activation, % at 7.58 µM. 0.37% of 260,000 active. AID 686992, 2013;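 active means mean E-selectin-positive cell signal at least 10% of the positive control, reached in at least 60% of replicates, without over 20% cell loss; inconclusive means no rule given, readout overlaps actives, possibly toxicity-flagged; inactive means the rest, including those meeting only one limit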
#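 material = human umbilical vein endothelial cells (HUVEC), E-selectin induction | quantity = 3,000 cells/well | medium = EGM-2 growth medium on 0.1% gelatin-coated wells | technique = immunofluorescence imaging | read-out basis = % PE-positive cells | control set = TNF-alpha positive control, DMSO neutral control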
# ERAP1 HTS inh: human ERAP1 aminopeptidase inhibitors, primary screen, biochemical, single point, plate reader; Endoplasmic reticulum aminopeptidase 1 (Homo sapiens), Q9NZ08; recombinant ERAP1, Leu-AMC fluorescence, 60 min; inhibition, % at 10.7 µM; 0.15% of 340,000 active;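 active means mean replicate inhibition of at least 30%, or all replicates individually reaching that 30% level; inactive means mean below 30% and not every replicate reaching it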;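 further: 0% = neutral control wells and 100% = L-leucinethiol positive control wells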
# F508del corr: F508del CFTR correction, initial screen, CFBE line, single point. CFBE cells, YFP halide quenching; stimulated with forskolin plus potentiator P3; % fluorescence drop versus neutral controls. activity (quench increase), % at 7.58 µM. 0.36% of 350,000 active. AID 720511, 2013;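 active means mean added fluorescence quench of at least 8% versus neutral control, with both replicates also reaching 8%; inconclusive means only one of the mean or replicate conditions met; inactive means mean below 8% and not both replicates reaching 8%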;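 further: cells transiently co-express mutant CFTR-F508del with the halide-sensitive YFP; corrector assay measuring rescue of mutant channel to the surface after 24 h compound exposure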
# FGF22 binding: binders of human FGF22 protein, primary screen, FGF22 synaptogenesis inhibitor project, biophysical, thermal shift, single point. Fibroblast growth factor 22 (Homo sapiens), Q9HCT0. activity (Tm shift, normalised), % at 9.99 µM. 1.5% of 340,000 active. recombinant FGF22 thermal shift, SYPRO orange fluorescence; percent of sucrose octasulfate shift, DMSO zero;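 active means mean Tm shift, scaled 0 neutral to 100 positive control, at about 1.3% or above, every replicate too, limit read from the data; inconclusive means no clear call, values can overlap the other calls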
# Target sequence (Q9HCT0 whole entry, looked up): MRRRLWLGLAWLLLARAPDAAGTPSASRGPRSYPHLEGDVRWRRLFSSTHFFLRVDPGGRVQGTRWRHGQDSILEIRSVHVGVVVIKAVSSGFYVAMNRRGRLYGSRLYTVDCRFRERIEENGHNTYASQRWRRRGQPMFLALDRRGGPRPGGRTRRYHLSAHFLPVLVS
# DENV2 CPE rescue: inhibitors of DENV2 cytopathic effect, primary screen, cell-based, plate reader, single concentration; DENV2-infected cells, cytopathic effect rescue; CPE inhibition, % at 9.99 µM; 1.7% of 350,000 active; AID 651640, 2012; in the data active means CPE inhibition above about 20%, passing the limit was not always enough; inconclusive means no clear call, values can overlap the other calls; tested in BHK-21 cells;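 further: 0% = median of neutral control wells and 100% = median of positive control wells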
# * hit, by the source's call; ? = inconclusive; . = no result shown; ! = not active in a repeat.
SMILES,E-sel inducer,ERAP1 HTS inh,F508del corr,FGF22 binding,DENV2 CPE rescue
CCOc1ccc(/C=N/NC(=O)c2ccc(F)cc2)cc1CN1CC2CC(C1)c1cccc(=O)n1C2 (stereo unspecified),.,4,1,0,20*
COc1cc(NC(=O)Nc2ccc3c(c2)OCO3)cc(OC)c1OC,.,0,0,43*,4
C[C@@H]1CN([C@H](C)CO)C(=O)c2cccc(NS(=O)(=O)c3ccccc3)c2O[C@H]1CN(C)C(=O)Nc1ccc(F)cc1,0,0,-2,0,-1
COc1ccc(OC)c(Nc2nc(-c3sc(NC(=O)C(C)(C)C)nc3C)cs2)c1,.,-2,8.0*,0,-15
COc1ccc(OCCN2CCN(S(=O)(=O)c3ccccc3C#N)CC2)cc1,.,-1,1,0,13
Cc1c(C(=O)N2CCN(S(=O)(=O)c3ccccc3)CC2)oc2ccccc12,0,0,-3,1,1
C[C@H](NC(=O)[C@@H]1[C@@H](CO)[C@@H]2Cn3c(ccc(-c4ccccc4F)c3=O)[C@H]1N2C)c1ccccc1,0,-3,.,0,2
CCC(=O)N1CCN(c2ccc(NC(=O)c3ccc(Br)o3)cc2)CC1,.,-1,-1,44*,-2
N/C(=N\OC(=O)C1CCCCC1)c1ccncc1,.,9,.,43*,-2
Cc1cc(S(=O)(=O)N2CCCC(C(=O)Nc3ccc(C(=O)O)cc3)C2)ccc1Cl (stereo unspecified),.,-24,0,43*,-1
O=C(CCc1ccccc1)NNC(=O)Nc1ccccc1,.,5,0,43*,-2
CO[C@H]1CN(C)C(=O)c2cc(NC(=O)c3cccc(F)c3)ccc2OC[C@H](C)N(C)C[C@H]1C,0,0,0,0,-1
C[C@H]1CN([C@@H](C)CO)C(=O)c2cccc(NC(=O)C3CCOCC3)c2O[C@@H]1CN(C)CC1CC1,0,0,-1,0,-6
Cc1noc(C)c1NC(=O)Nc1ccc2c(c1)CC(=O)N([C@@H](C)CO)C[C@H](C)[C@@H](CN(C)S(=O)(=O)c1ccccc1)O2,49*,6,-3,0,11
CCCC#Cc1ccc2c(c1)O[C@@H](CN(C)C(=O)CC1CC1)[C@H](C)CN([C@H](C)CO)S2(=O)=O,0,-2,-4,0,-2
CCc1ccc(-n2c(=S)sc3c(=O)n(-c4ccccc4C)c(SCC(=O)O)nc32)cc1,60*,4,0,0,3
COc1ccc(NC(=O)N(C)C[C@H]2Oc3ncc(C#CC(C)C)cc3C(=O)N([C@@H](C)CO)C[C@H]2C)cc1,0,-1,-3,1,39*
CCC(=O)N1C[C@H](C)[C@@H](OC)CN(C)C(=O)c2ccc(NC(=O)c3ccccc3)cc2OC[C@H]1C,0,-5,-1,0,-1
Cc1cccc(OCCn2c(=O)n(C)c3ccccc32)c1,-1,5,1,0,69*
COc1ccc(NC(=S)Nc2cc(C(F)(F)F)ccc2F)cc1,.,-1,-2,44*,3
C[C@H]1CN([C@@H](C)CO)C(=O)Cc2cc(NC(=O)c3ccncc3)ccc2O[C@@H]1CN(C)Cc1ccc(C(F)(F)F)cc1,0,-1,1,-1,-3
CCOC(=O)c1ccc(N2C(=O)C3CC=CCC3C2=O)cc1 (stereo unspecified),.,2,.,.,.
C[C@H]1CN([C@@H](C)CO)S(=O)(=O)c2ccc(-c3cncnc3)cc2O[C@H]1CN(C)C(=O)c1ccc2c(c1)OCO2,0,0,1,0,19
CN1C(=O)c2cc(NC(=O)c3cccc(F)c3)ccc2OC[C@H]2O[C@H](CC(=O)NCc3ccccc3)CC[C@H]21,0,.,3,1,.
O=C(C[C@H]1CC[C@@H]2[C@H](COC[C@H](O)CN2C(=O)c2ccc(F)cc2)O1)NCc1cccc(F)c1,0,-1,-1,1,9
CC(=O)Nc1ccc(C(=O)OCc2ccc(F)cc2)cc1,.,3,.,43*,6
COc1ccc(CN(C)C[C@@H]2Oc3c(NS(=O)(=O)c4ccc(C)cc4)cccc3C(=O)N([C@H](C)CO)C[C@@H]2C)cc1,1,2,0,0,-5
